In PMC4294696 (Bioorganic & medicinal chemistry letters, 2014):
Entries after “also recorded” stand apart in the source; their conditions may differ.

Columns and labels:
5-HT1AR [1] = molecular target: T1, 5-HT1AR (Homo sapiens, UniProt P08908); assay: 5-HT1AR competition binding with [3H]8-OH-DPAT
T1 sequence (P08908 1-422): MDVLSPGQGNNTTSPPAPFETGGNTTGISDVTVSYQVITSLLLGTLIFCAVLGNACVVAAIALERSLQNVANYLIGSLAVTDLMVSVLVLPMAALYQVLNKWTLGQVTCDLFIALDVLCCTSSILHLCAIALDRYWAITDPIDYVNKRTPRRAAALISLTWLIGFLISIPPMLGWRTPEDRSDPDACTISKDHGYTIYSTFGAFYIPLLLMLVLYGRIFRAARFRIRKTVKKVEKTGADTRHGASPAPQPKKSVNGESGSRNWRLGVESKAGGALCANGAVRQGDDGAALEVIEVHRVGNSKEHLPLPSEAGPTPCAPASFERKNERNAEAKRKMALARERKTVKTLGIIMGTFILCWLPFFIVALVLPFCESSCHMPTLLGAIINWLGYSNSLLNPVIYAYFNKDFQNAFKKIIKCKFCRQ

α-1AR = α-1AR competition binding with [3H]-7-methoxyprazosin; conditions: for selectivity for 5-HT1AR over α-1AR: ratio of Ki values
5-HT1AR [2] = molecular target: T1, 5-HT1AR; assay: Agonist-stimulated [35S]GTPγS binding in CHO-h5-HT1A cell membranes; assay type: biochemical
Outline: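 Membranes from CHO cells stably expressing human 5-HT1AR were used. [35S]GTPγS was added at 0.1 nM and incubation continued for 60 min at room temperature. The reaction was stopped by rapid filtration through GF/B filters, followed by three washes with ice-cold 20 mM HEPES, pH 7.4. Bound radioactivity was counted by liquid scintillation. The response was taken as binding above basal.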

SMILES | 5-HT1AR binding affinity (in words) (5-HT1AR [1]) | selectivity for 5-HT1AR over α-1AR (α-1AR) | selectivity for 5-HT1AR over α-1AR (in words) (α-1AR) | agonist profile as measured by GTPγS binding (in words) (5-HT1AR [2])
COc1ccccc1N1CCN(CCCCn2ncc(=O)n(C)c2=O)CC1 [Compound 8] | nanomolar affinity |  |  | 
COc1ccc(N2CCN(CCCCn3ncc(=O)n(C)c3=O)CC2)cc1 [Compound 10] | sharp decrease in affinity |  |  | 
COc1ccc(N2CCN(CCCCn3ncc(=O)n(C)c3=O)CC2)c(OC)c1 [Compound 11] | sharp decrease in affinity |  |  | 
CCOc1ccccc1N1CCN(CCCCn2ncc(=O)n(C)c2=O)CC1 [Compound 12] | nanomolar affinity |  |  | 
Cn1c(=O)cnn(CCCCN2CCN(c3ccccc3OCCCF)CC2)c1=O [Compound 14] | nanomolar affinity |  |  | 
CSc1ccccc1N1CCN(CCCCn2ncc(=O)n(C)c2=O)CC1 [Compound 17] | nanomolar affinity |  |  | 
Cn1c(=O)cnn(CCCCN2CCN(c3ccc(I)cc3)CC2)c1=O [Compound 19] | sharp decrease in affinity |  |  | 
Cn1c(=O)cnn(CCCCN2CCN(c3ccccc3C#N)CC2)c1=O [Compound 20] | nanomolar affinity |  |  | 
Cn1c(=O)cnn(CCCCN2CCN(c3c(Br)cccc3C#N)CC2)c1=O [Compound 23] | sharp decrease in affinity |  |  | 
Cn1c(=O)cnn(CCCCN2CCN(c3ccccc3O)CC2)c1=O [Compound 24] | nanomolar affinity | > 10,000 times |  | 
Cn1c(=O)cnn(CCCCN2CCN(c3cccc(O)c3)CC2)c1=O [Compound 25] | nanomolar affinity; also recorded: high affinity |  | excellent selectivity | 
Cn1c(=O)cnn(CCCCN2CCN(c3ccccn3)CC2)c1=O [Compound 27, 4-Methyl-2-(4-(4-(pyridin-2-yl)piperazin-1-yl)butyl)-1,2,4-triazine-3,5(2H,4H)-dione] | high affinity |  | excellent selectivity | 
Cn1c(=O)cnn(CCCCN2CCN(c3ncccc3F)CC2)c1=O [Compound 29] | high affinity |  | excellent selectivity | 
Cn1c(=O)cnn(CCCCN2CCN(c3ccccc3S)CC2)c1=O [Compound 31] | nanomolar affinity | > 10000 times |  | 
Cn1c(=O)cnn(CCCCN2CCN(c3cccc(F)n3)CC2)c1=O [Compound 32] | high affinity; also recorded: nanomolar affinity |  | excellent selectivity; also recorded: higher selectivity to 5-HT1AR over α-1AR in comparison to CUMI-101 | robust agonist profile
Cn1c(=O)cnn(CCCCN2CCN(c3cccc(Br)n3)CC2)c1=O [Compound 33] | high affinity |  | excellent selectivity | 
COc1ccccc1N1CCN(CCCCCn2ncc(=O)n(C)c2=O)CC1 [Compound 38] | did not see considerable improvement |  |  | 
COc1ccc2cccc(N3CCN(CCCCCn4ncc(=O)n(C)c4=O)CC3)c2c1 [Compound 42] | did not see considerable improvement |  |  | 
